Measurements published in ChEMBL document CHEMBL4049430, “Indazole-6-phenylcyclopropylcarboxylic Acids as Selective GPR120 Agonists with in Vivo Efficacy” (J Med Chem, 2017).
The source made the active and inactive calls. No cut-off for these calls is given here.

Assays:
[1] = molecular target: Free fatty acid receptor 1 (Mus musculus) (UniProt Q76JU9); test: Agonist activity at mouse GPR40 expressed in HEK293 cells assessed as increase in intracellular calcium level after 5 mins by FLUO-4-AM dye-based FLIPR assay relative to control; type: functional, cell-based
Sequence of Free fatty acid receptor 1 (Mus musculus) (Q76JU9 whole entry): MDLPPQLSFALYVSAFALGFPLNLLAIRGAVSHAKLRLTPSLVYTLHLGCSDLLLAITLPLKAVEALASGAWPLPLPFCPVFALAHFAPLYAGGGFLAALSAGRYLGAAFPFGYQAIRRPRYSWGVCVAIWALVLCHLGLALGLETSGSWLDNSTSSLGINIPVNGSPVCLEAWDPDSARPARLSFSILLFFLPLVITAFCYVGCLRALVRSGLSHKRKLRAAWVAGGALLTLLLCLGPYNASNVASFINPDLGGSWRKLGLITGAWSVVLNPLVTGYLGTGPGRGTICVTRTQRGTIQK
Method in brief: (§1)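 HEK293s cells stably expressing mouse GPR40 were seeded 24 h before assay and loaded for 1 h with calcium 3/Fluo-4 AM in HBSS, 20 mM HEPES, 0.01% BSA, 2.5 mM probenecid, pH 7.4. FLIPR Tetra took 10 baseline reads, then read for 5 min after addition. Runs were in duplicate, 9 points, 100 μM to 7 nM final, as % of maximal eladic acid control.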

[2] = Octanol-buffer partition coefficient, log D of the compound at pH 7.4 after 30 mins by LC-UV based shake-flask method
[3] = molecular target: T1, Free fatty acid receptor 4 (Mus musculus, UniProt Q7TMA4); test: Agonist activity at mouse GPR120 expressed in CHO-FlpIn cells after 15 mins by DMR assay; type: cell-based
T1 sequence (Q7TMA4 whole entry): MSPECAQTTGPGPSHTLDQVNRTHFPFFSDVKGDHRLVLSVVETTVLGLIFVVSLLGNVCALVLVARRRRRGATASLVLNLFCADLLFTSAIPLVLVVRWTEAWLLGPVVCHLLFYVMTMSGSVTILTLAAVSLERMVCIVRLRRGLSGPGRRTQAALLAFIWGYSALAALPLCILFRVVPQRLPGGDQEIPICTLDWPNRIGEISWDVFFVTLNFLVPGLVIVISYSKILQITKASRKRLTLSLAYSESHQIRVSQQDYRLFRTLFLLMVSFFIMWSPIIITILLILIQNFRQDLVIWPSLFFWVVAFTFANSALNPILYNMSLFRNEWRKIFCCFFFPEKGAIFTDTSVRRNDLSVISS
Method in brief: (§2)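 Cryopreserved CHO FlpIn cells stably expressing human or mouse GPR120 were seeded 48 h before assay, serum-starved for 24 h, then held 2 h in HBSS/20 mM HEPES/0.01% BSA (pH 7.4) with 0.5% DMSO. DMR was read over a 10 min baseline and for 15 min after addition. Runs were in duplicate, 10 points, 16 μM to 0.8 nM final, as % of maximal control agonist.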

[4] = molecular target: Free fatty acid receptor 1 (Mus musculus, UniProt Q76JU9); test: Agonist activity at mouse GPR40 expressed in HEK293 cells assessed as increase in intracellular calcium level after 5 mins by FLUO-4-AM dye-based FLIPR assay; type: functional, cell-based; method in brief: as §1
Sequence of Free fatty acid receptor 1 (Q76JU9 whole entry): as the sequence (Q76JU9 whole entry) above

[5] = Protein binding in mouse plasma assessed as unbound fraction after 24 hrs by equilibrium dialysis; type: ADME, cell-free
[6] = molecular target: T2, Free fatty acid receptor 4 (Homo sapiens) (UniProt Q5NUL3); test: Agonist activity at human GPR120 expressed in CHO-FlpIn cells after 15 mins by DMR assay relative to control; type: cell-based; method in brief: as §2
T2 sequence (whole entry): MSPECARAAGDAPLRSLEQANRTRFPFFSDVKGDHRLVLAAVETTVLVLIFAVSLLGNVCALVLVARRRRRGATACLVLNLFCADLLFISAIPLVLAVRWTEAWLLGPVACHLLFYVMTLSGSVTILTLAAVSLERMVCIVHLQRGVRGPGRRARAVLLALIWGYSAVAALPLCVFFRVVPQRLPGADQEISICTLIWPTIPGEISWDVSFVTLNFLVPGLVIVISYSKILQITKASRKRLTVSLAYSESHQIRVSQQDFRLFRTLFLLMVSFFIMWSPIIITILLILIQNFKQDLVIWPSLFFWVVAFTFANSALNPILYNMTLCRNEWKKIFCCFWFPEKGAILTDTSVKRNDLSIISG

[7] = Clearance in mouse at 2.5 mg/kg, iv after 24 hrs; type: ADME, organism-based; settings: in vivo
[8] = (§3) Oral bioavailability in mouse at 5 mg/kg after 24 hrs; type: ADME, organism-based; settings: in vivo
[9] = molecular target: T3, Free fatty acid receptor 4 (Mus musculus) (UniProt Q7TMA4); test: Agonist activity at mouse GPR120 expressed in CHO-FlpIn cells after 15 mins by DMR assay relative to control; type: cell-based; method in brief: as §2
T3 sequence (whole entry): T1 sequence (Q7TMA4 whole entry)

[10] = Volume of distribution at steady state in mouse at 2.5 mg/kg, iv after 24 hrs; type: ADME, organism-based; settings: in vivo, read-out: Vdss
[11] = molecular target: T4, Free fatty acid receptor 4 (Homo sapiens, UniProt Q5NUL3); test: Agonist activity at human GPR120 expressed in CHO-FlpIn cells after 15 mins by DMR assay; type: cell-based; method in brief: as §2
T4 sequence (Q5NUL3 whole entry): T2 sequence (whole entry)

[12] = Ratio of drug level in mouse brain to blood at 5 mg/kg administered through oral gavage after 2 hrs; type: ADME, organism-based
[13] = Cmax in mouse at 5 mg/kg administered through oral gavage after 24 hrs; type: ADME, organism-based; parameters: dose 5 mg/kg, route oral; settings: in vivo
[14] = Ratio of unbound drug level in mouse brain to blood at 5 mg/kg administered through oral gavage after 2 hrs
[15] = Drug uptake in mouse brain at 50 mg/kg, po after 2 hrs; type: ADME, organism-based; settings: read-out: Drug uptake
Mus musculus [16] = test: Toxicity in mouse at 150 mg/kg, po after 2 hrs; type: organism-based; settings: in vivo
Mus musculus [17] = test: as §3; type: ADME, organism-based; settings: in vivo, 24 h
Mus musculus [18] = test: Toxicity in mouse at 50 mg/kg, po; type: organism-based; settings: in vivo
[19] = Apparent permeability across apical to basolateral side in human Caco2 cells; settings: Caco-2
[20] = Cmax in mouse blood at 50 mg/kg, po; type: ADME, organism-based; parameters: dose 50 mg/kg, route oral
MDR1 = test: Efflux ratio of permeability in MDCK2-MDR1 cells at 10 uM; settings: dog, MDCK-MDR1
Mus musculus [21] = test: Antidiabetic activity in GPR120 knockout mouse assessed as reduction in glucose excursion at 100 mg/kg administered through oral gavage 30 mins prior to glucose challenge measured after 90 mins by OGTT; type: functional, organism-based
Method in brief: (§4)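 OGTT used in-house C57BL/6J mice aged 10–11 weeks. GPR120 knockout and wild-type controls were bred in house, back-crossed onto C57BL/6J, and used at 9–10 weeks. Compound was given as a suspension: a concentrated stock was made at rt the day before and diluted on study day to the dosing concentrations.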

[22] = Volume of distribution at steady state in mouse at 1 mg/kg, iv after 24 hrs; type: ADME, organism-based; settings: in vivo, read-out: Vdss
Mus musculus [23] = test: Antidiabetic activity in C57BL/6J mouse assessed as reduction in glucose excursion at 100 mg/kg administered through oral gavage 30 mins prior to glucose challenge measured after 90 mins by OGTT relative to control; type: functional; parameters: scale not given: the % may be the effect or the level left; method in brief: as §4
Mus musculus [24] = test: Antidiabetic activity in wild-type mouse assessed as reduction in glucose excursion at 100 mg/kg administered through oral gavage 30 mins prior to glucose challenge measured after 90 mins by OGTT relative to control; type: functional; parameters: scale not given: the % may be the effect or the level left; method in brief: as §4
Adenosine receptor A2a = Adenosine receptor A2a (Homo sapiens, UniProt P29274); test: Inhibition of Adenosine A2A receptor (unknown origin)
Sequence of Adenosine receptor A2a (P29274 whole entry): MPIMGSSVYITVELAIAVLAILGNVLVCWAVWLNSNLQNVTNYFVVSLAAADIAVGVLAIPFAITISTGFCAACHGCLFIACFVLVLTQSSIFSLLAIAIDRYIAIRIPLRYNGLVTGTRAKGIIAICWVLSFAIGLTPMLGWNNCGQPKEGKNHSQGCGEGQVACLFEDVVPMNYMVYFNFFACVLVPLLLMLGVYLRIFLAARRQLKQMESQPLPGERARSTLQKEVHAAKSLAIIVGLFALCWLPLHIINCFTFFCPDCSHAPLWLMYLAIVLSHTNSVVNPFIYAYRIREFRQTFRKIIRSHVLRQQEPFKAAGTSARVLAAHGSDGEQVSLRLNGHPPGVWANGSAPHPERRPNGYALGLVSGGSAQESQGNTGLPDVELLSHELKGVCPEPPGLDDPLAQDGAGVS

[25] = Clearance in mouse at 1 mg/kg, iv after 24 hrs; type: ADME, organism-based; settings: in vivo
[26] = Ratio of unbound drug level in wild-type mouse brain to blood at 100 mg/kg administered through oral gavage 30 mins prior to glucose challenge measured after 90 mins
[27] = Ratio of unbound drug level in GPR120 knockout mouse brain to blood at 100 mg/kg administered through oral gavage 30 mins prior to glucose challenge measured after 90 mins; settings: in vivo, 1.5 h
[28] = Drug uptake in mouse brain at 300 mg/kg, po after 1 hr; type: ADME, organism-based; settings: read-out: Drug uptake
[29] = molecular target: 3',5'-cyclic-AMP phosphodiesterase 4D (Homo sapiens, UniProt Q08499); test: Inhibition of phosphodiesterase 4D (unknown origin)
Sequence of 3',5'-cyclic-AMP phosphodiesterase 4D (Q08499 whole entry): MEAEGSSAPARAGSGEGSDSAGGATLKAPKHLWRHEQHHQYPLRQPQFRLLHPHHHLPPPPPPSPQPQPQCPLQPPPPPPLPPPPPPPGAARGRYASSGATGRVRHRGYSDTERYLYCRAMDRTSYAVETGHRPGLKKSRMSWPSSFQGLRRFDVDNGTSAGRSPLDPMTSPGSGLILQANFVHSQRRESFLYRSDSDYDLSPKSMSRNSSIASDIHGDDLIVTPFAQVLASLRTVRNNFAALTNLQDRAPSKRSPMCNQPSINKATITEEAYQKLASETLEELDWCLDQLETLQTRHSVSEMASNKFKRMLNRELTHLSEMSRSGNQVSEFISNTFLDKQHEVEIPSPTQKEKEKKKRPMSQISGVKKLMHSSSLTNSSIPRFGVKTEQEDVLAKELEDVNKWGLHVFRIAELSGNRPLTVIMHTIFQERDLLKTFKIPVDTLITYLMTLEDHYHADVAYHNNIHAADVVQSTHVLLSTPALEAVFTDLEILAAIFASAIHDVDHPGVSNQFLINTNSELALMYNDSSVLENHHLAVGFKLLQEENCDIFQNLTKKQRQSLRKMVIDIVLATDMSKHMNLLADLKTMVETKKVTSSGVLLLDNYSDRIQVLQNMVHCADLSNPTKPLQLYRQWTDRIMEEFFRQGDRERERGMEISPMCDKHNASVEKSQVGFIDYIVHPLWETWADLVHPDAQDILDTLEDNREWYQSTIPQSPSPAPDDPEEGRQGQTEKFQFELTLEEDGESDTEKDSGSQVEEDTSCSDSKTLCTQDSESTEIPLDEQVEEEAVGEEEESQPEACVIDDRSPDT

[30] = Drug uptake in mouse blood at 300 mg/kg, po after 1 hr; type: ADME, organism-based; settings: read-out: Drug uptake
[31] = Drug uptake in mouse blood at 150 mg/kg, po after 2 hrs; type: ADME, organism-based; settings: read-out: Drug uptake
Mus musculus [32] = test: Toxicity in mouse at 300 mg/kg, po after 1 hr; type: organism-based; settings: in vivo

COc1nn(-c2ccc(C)cc2)c2cc(-c3ccc([C@H]4C[C@@H]4C(=O)O)cc3)cc(F)c12
Efficacy [1]: 11%
logD at 0.5 h [2]: > 4.2
EC50 [3]: 17 nM
EC50 [4]: > 100000 nM
fraction unbound at 24 h [5]: 0.0011
Efficacy [6]: 115%
clearance [7]: 0.4 mL/min/kg
bioavailability [8]: 19%
Efficacy [9]: 176%
Vd [10]: 0.7 L/kg
EC50 [11]: 78 nM
Kp at 2 h [12]: 0.44
Cmax [13]: 5 µM

COc1nn(-c2ccccn2)c2cc(-c3ccc([C@H]4C[C@@H]4C(=O)O)cc3)cc(F)c12
Kp uu at 2 h ([14]; brain/blood): 0.45
concentration at 2 h [15]: 147 µM
Efficacy [1]: 19%
logD at 0.5 h [2]: 3.8
EC50 [3]: 620 nM
Activity (Mus musculus [16]): Toxic
EC50 [4]: > 100000 nM
fraction unbound at 24 h [5]: 0.0053
Efficacy [6]: 93%
clearance [7]: 5.2 mL/min/kg
F (Mus musculus [17]): 159%
Efficacy [9]: 103%
Vd [10]: 1 L/kg
Activity (Mus musculus [18]): Non-Toxic
Papp A→B [19]: 29 ×10⁻⁶ cm/s
EC50 [11]: 510 nM
Kp at 2 h [12]: 2
Cmax [20]: 97 µM
Cmax [13]: 8.2 µM
efflux ratio at 10 µM (MDR1): 0.59

Cc1ccc(-n2nc(C)c3cnc(-c4ccc([C@H]5C[C@@H]5C(=O)O)cc4F)cc32)nc1
Kp uu at 2 h ([14]; brain/blood): 0.14
Efficacy [1]: 2%
logD at 0.5 h [2]: 2.6
EC50 [3]: 1000 nM
Activity (Mus musculus [21]): inactive
EC50 [4]: > 100000 nM
Vd [22]: 2.4 L/kg
fraction unbound at 24 h [5]: 0.021
Efficacy [6]: 66%
Activity (Mus musculus [23]): 45%
bioavailability [8]: 131%
Efficacy [9]: 79%
Activity (Mus musculus [24]): 47%
Papp A→B [19]: 76 ×10⁻⁶ cm/s
EC50 [11]: 740 nM
Kp at 2 h [12]: 0.37
Ki (Adenosine receptor A2a): 1700 nM
Cmax [13]: 3.3 µM
clearance [25]: 13 mL/min/kg
Kp uu at 1.5 h ([26]; brain/blood): 0.12
Ratio [27]: 0.12
efflux ratio at 10 µM (MDR1): 2.8

COc1nn(-c2ccccn2)c2cc(-c3ccc([C@H]4C[C@@H]4C(=O)O)cc3)ccc12
Kp uu at 2 h ([14]; brain/blood): 0.86
concentration at 1 h [28]: 207 µM
Efficacy [1]: 1%
logD at 0.5 h [2]: 3.8
EC50 [3]: 410 nM
Activity (Mus musculus [16]): Non-Toxic
EC50 [4]: > 100000 nM
IC50 [29]: 1600 nM
fraction unbound at 24 h [5]: 0.0048
concentration at 1 h [30]: 284 µM
Efficacy [6]: 102%
concentration at 2 h [31]: 126 µM
clearance [7]: 9.3 mL/min/kg
bioavailability [8]: 126%
Efficacy [9]: 99%
Activity (Mus musculus [32]): Toxic
Vd [10]: 1.5 L/kg
Papp A→B [19]: 31 ×10⁻⁶ cm/s
EC50 [11]: 470 nM
Kp at 2 h [12]: 2.3
Cmax [13]: 5.4 µM
efflux ratio at 10 µM (MDR1): 2

Cc1ccc(-n2nc(C)c3ccc(-c4ccc([C@H]5C[C@@H]5C(=O)O)cc4)cc32)cc1
Kp uu at 2 h ([14]; brain): 0.22
Efficacy [1]: 1%
EC50 [3]: 510 nM
Activity (Mus musculus [21]): inactive
fraction unbound at 24 h [5]: 0.0049
Efficacy [6]: 100%
clearance [7]: 9.6 mL/min/kg
bioavailability [8]: 136%
Efficacy [9]: 91%
Vd [10]: 1.2 L/kg
Kp at 2 h [12]: 0.82
Cmax [13]: 7.9 µM
Kp uu at 1.5 h ([26]; brain): 0.27
